# Rows were chosen to be rich in hits. Some 3.3% of all compounds tested hit in one or more screens of this group.
# NRP1-CendR mod: modulators of CendR peptide binding to NRP-1, primary screen, biochemical, fluorescence polarization, uHTS | FAM-RPARPAR peptide binding to NRP-1 | AID 602438, 2012 | inhibition, % at 25 µM | 360,000 tested, 0.85% active;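 active = inhibition or corrected inhibition above about 18%, plus a signal ratio from 0.5 to 1.5, limit read from the data, passing the limit was not always enough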
# SENP7 block: SENP7 protease inhibitors, primary screen, biochemical, luminescence, uHTS. 330,000 tested, 1.5% active. inhibition, % at 5 µM. recombinant SENP7, Z-RLRGG-aminoluciferin luminescence, 40 min;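 active = inhibition above about 50% at the single test dose, limit read from the data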;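 note: plate controls were DMSO with enzyme for no effect and no enzyme buffer wells for full effect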
# SENP8 block-1: human SENP8 protease inhibitors, primary screen, biochemical, fluorescence, Nedd8 protein substrate, uHTS | inhibition, % at 20 µM | recombinant SENP8 | 360,000 tested, 0.64% active; in the data active = inhibition mostly above about 40%, no sharp cut-off; inactive = mostly below about 27%
# Target sequence (Q96LD8 whole entry, looked up): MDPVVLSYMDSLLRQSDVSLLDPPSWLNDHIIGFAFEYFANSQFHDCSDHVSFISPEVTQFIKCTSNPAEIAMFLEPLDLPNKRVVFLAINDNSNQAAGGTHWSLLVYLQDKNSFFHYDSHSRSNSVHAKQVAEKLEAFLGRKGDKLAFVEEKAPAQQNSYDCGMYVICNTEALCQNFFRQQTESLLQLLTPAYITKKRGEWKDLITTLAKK
# SENP8 block-2: SENP8 protease inhibitors, primary screen, biochemical, luminescence | Sentrin-specific protease 8 (Homo sapiens), Q96LD8 | purified SENP8, Z-RLRGG-aminoluciferin cleavage | inhibition, % at 10 µM | 330,000 tested, 1.2% active | AID 2540, 2010; in the data active = inhibition above about 50%
# SENP6 block: SENP6 protease inhibitors, primary screen, biochemical, luminescence, uHTS; Recombinant SENP6 catalytic domain, aminoluciferin luminescence; inhibition, % at 10 µM; 330,000 tested, 1.8% active; Sentrin-specific protease 6 (Homo sapiens), Q9GZR1; AID 2599, 2010;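 active = inhibition above about 50% at the single tested dose, limit read from the data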;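 note: plate controls were DMSO wells with enzyme for no effect and DMSO wells lacking enzyme for full effect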
# SENP1 FRET inh: human SENP1 catalytic domain inhibitors, primary screen, biochemical, FRET, uHTS. inhibition, % at 10 µM. 360,000 tested, 0.21% active. Sentrin-specific protease 1 (Homo sapiens), Q9P0U3. recombinant SENP1 catalytic domain, CyPet-SUMO1-YPet FRET cleavage;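 active = inhibition at least 30% at 10 µM, raw YFP signal under a set limit, fluorescence ratio 0.5 to 1.5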;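 note: 0% = enzyme with DMSO and 100% = no enzyme wells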
# Target sequence (Q9P0U3 419-644 limits assumed): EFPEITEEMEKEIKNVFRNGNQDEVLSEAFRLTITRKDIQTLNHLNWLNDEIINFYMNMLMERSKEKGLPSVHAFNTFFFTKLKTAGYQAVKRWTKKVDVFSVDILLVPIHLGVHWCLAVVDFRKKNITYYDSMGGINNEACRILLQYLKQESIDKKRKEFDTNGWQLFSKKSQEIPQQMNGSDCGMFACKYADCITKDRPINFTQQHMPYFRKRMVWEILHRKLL
#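 Material: hSENP1 catalytic domain, recombinant; medium: Tris pH 8 with BME, BSA, NP40 and catalase; compound: single concentration of 10 µM compound, 0.5% DMSO final; technique: FRET read of cyan and yellow fluorescence; timing: 50 min enzyme reaction, room temperature, light-protected; reagent: SFCypet-SUMO1-SFYpet substrate at 25 nM; control set: no-enzyme low, enzyme-DMSO high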
# SENP8 conf: SENP8 protease inhibitors, retest, confirmation, biochemical, luminescence, single concentration; AID 488912, 2010; Recombinant SENP8, Z-RLRGG-aminoluciferin luminescence, 60 min; 6,200 tested, 40% active; inhibition, % at 12.5 µM; shares compounds with SENP7 block;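 active = mean inhibition across replicates above about 50%, limit read from the data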
# SENP6 conf: SENP6 protease inhibitors, confirmation, biochemical, luminescence, single concentration. shares compounds with SENP7 block. recombinant SENP6, Z-RLRGG-aminoluciferin luminescence. inhibition, % at 12.5 µM. 6,200 tested, 58% active
# SENP7 conf: SENP7 protease inhibitors, retest, confirmation, biochemical, luminescence, single concentration. shares compounds with SENP7 block. recombinant SENP7, Z-RLRGG-aminoluciferin luminescence, 40 min. inhibition, % at 12.5 µM. 6,200 tested, 69% active
# Casp3 SENP sel: caspase-3 protease inhibitors, confirmation, selectivity assay for SENP inhibitor project, biochemical, single concentration | 6,200 tested, 60% active | shares compounds with SENP7 block | purified caspase-3, Z-DEVD-aminoluciferin luminescence, 60 min | inhibition, % at 12.5 µM;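 active = mean inhibition above about 50%, limit read from the data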;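 note: plate controls were enzyme with DMSO for no effect and wells without caspase-3 for full effect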
# Target sequence (P42574 28-227 limits assumed): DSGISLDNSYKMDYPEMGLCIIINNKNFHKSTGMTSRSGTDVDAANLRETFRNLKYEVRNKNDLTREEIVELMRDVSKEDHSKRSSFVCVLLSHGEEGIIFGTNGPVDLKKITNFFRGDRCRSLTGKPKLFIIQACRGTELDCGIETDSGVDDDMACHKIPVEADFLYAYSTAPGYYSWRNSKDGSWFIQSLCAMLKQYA
# SENP luc ctr: luminescence interference (SENP counter-screen); 6,200 tested, 39% active; Pre-incubated SENP8/Z-RLRGG-aminoluciferin, luciferase luminescence interference; shares compounds with SENP7 block; inhibition, % at 12.5 µM;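 active = mean inhibition above about 50% when retested at one dose, limit read from the data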;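 note: plate controls were DMSO wells with completed reaction for no effect and substrate without enzyme for full effect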
# * = called active by the depositor; . = not tested or not shown.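 Rule for the calls, unless noted: active = mean inhibition above about 50% in the one-dose retest (limit read from the data); inactive = the rest.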
SMILES,NRP1-CendR mod,SENP7 block,SENP8 block-1,SENP8 block-2,SENP6 block,SENP1 FRET inh,SENP8 conf,SENP6 conf,SENP7 conf,Casp3 SENP sel,SENP luc ctr
O=c1c2cc(F)ccc2sn1-c1ccccc1,2.7,21.8,5.2,75.4*,83.7*,1.0,83.3*,84.4*,96.4*,87.9*,77.4*
N/C(=N\OC(=O)c1ccco1)c1ccc(Br)cc1,-0.8,76.0*,0.1,74.2*,92.6*,0.7,83.9*,82.9*,96.9*,75.0*,72.6*
N#Cc1ccccc1OCC(=O)Nc1ccc2c(c1)OCO2,0.1,.,15.7,.,.,-1.3,.,.,.,.,.
Cc1cccc(C)c1-n1nnnc1C(c1ccnc2ccccc12)N1CCN(C(=O)OC(C)(C)C)CC1 (configuration not stated),-1.1,.,23.6,.,.,1.8,.,.,.,.,.
O=C1/C(=C\c2ccc(-c3ccccc3[N+](=O)[O-])o2)C(c2ccccc2)=NN1c1ccccc1,-22.1,10.6,35.6,3.7,57.6*,1.6,-18.2,-7.4,-7.4,-10.0,-5.7
CCN1C[C@@H]2[C@@H]3C(=O)N(Cc4ccccc4)C(=O)[C@@H]3[C@](Cc3ccccc3)(C1=O)N2C(=O)c1ccc(C(F)(F)F)cc1,0.7,.,4.1,.,.,1.5,.,.,.,.,.
NC(=O)c1cccc(-c2coc3c(C(=O)NC4CCCCC4)cccc23)c1,-7.6,.,5.4,.,.,0.8,.,.,.,.,.
O=C(CCn1c(=O)oc2ccccc21)NCCN1CCc2ccccc2C1,-8.7,12.0,10.8,-0.5,-7.6,-2.7,.,.,.,.,.
CC(C)C[C@H]1CN(CCCC[C@H]2CNC(=O)C(=O)N2Cc2ccccc2)C(=O)C(=O)N1CCC1CCCCC1,-0.2,.,12.4,.,.,3.0,.,.,.,.,.
CNc1cc(-c2cccc(C(=O)N3CCOCC3)c2)ncn1,-3.3,.,-37.6,.,.,0.6,.,.,.,.,.
O=C(Nc1ccc(Cl)cn1)c1cccc(OCc2ccccc2)c1,7.7,-5.2,13.3,-8.4,-10.2,2.0,.,.,.,.,.
COC(=O)c1ccc(NC(=O)C2CCCN2S(=O)(=O)c2ccc(C)cc2)cc1 (configuration not stated),-5.4,0.9,-4.0,-9.5,18.7,-0.1,.,.,.,.,.
N/C(=N\OC(=O)c1cccc(Br)c1)c1ccc(Br)cc1,3.2,8.0,32.4,-19.0,-23.3,1.7,.,.,.,.,.
Clc1ccc2nc(-c3ccc(Br)s3)cn2c1,-3.0,4.9,-292.1,63.3*,80.0*,2.2,14.4,68.8*,86.5*,48.7,15.1
O=C(NC(=S)Nc1ccc2c(c1)OCCO2)c1ccccc1,13.3,25.2,11.9,48.9,76.3*,0.1,59.1*,60.7*,88.1*,53.7*,58.9*
CCCCn1nnnc1C(c1cc2ccccc2o1)N1CCN(CC(=O)N2CCCC2)CC1 (configuration not stated),-5.9,.,-2.7,.,.,-2.3,.,.,.,.,.
O=C(Nc1ccc2nc3ccccc3nc2c1)c1ccccc1,1.4,.,-233.3,.,.,-20.6,.,.,.,.,.
Cc1ccc(C(=O)Nc2ccsc2C(=O)O)cc1,-1.2,93.6*,14.6,91.6*,93.6*,-0.3,1.4,96.8*,102.0*,97.7*,95.6*
CN(C)c1ccc(/C=N/N=C/c2ccccc2O)cc1,1.9,97.4*,-25.7,83.6*,86.2*,-26.7,47.3,58.0*,60.9*,58.9*,34.1
COc1cccc(C(=O)/C=C2\Sc3ccccc3N2C)c1,18.8,49.9,-400.6,59.8*,10.0,-144.5,-6.5,73.3*,92.6*,73.3*,19.3
Cc1cc(C(C)(C)C)ccc1OC(=O)C1=CC=CN2CCS(=O)(=O)N=C12,9.4,-20.3,-347.4,1.1,3.6,0.8,.,.,.,.,.
COC(=O)c1ccc(COn2nnc3ccccc32)cc1,-4.1,51.6*,13.1,36.6,56.1*,-2.0,33.8,31.9,76.4*,69.5*,34.4
CCOC(=O)N1CCN(C(=O)C[C@@H]2C[C@@]3(C(=O)OC)CC(C)(C)CC=C3N(Cc3ccc4c(c3)OCO4)C2=O)CC1,-1.8,.,32.4,.,.,3.1,.,.,.,.,.
COc1ccc(C(=O)O/N=C(\N)c2ccc(Br)cc2)cc1,-1.8,26.2,14.1,-1.3,25.8,3.9,.,.,.,.,.
O=C1C(c2c(O)[nH]c3ccccc23)=Nc2ccccc21,4.5,-8.5,20.7,2.6,5.5,-1.5,.,.,.,.,.
SMILES,NRP1-CendR mod,SENP7 block,SENP8 block-1,SENP8 block-2,SENP6 block,SENP1 FRET inh,SENP8 conf,SENP6 conf,SENP7 conf,Casp3 SENP sel,SENP luc ctr
O=C(COc1ccccc1Cl)Nc1ccc(Cl)cn1,9.3,47.7,4.2,37.9,73.6*,2.0,23.5,60.8*,86.1*,59.7*,6.4
N#Cc1c(N(CCO)CCO)nc(N)c2c(N)nc3c(c12)CC(=O)N3CC1CCCO1 (configuration not stated),9.6,39.0,-408.0,67.5*,-12.7,-37.5,-6.4,3.1,-5.9,1.1,3.1
COC(=O)[C@]12CCCCC=C1N(Cc1ccc(Cl)cc1Cl)C(=O)[C@H](CC(=O)N1CCN(C(=O)c3ccco3)CC1)C2,-2.3,.,9.1,.,.,2.4,.,.,.,.,.
Cc1ccc(-c2nnc(COC(=O)c3cccs3)o2)cc1,10.7,72.4*,-2.5,71.4*,77.6*,-0.2,79.6*,77.6*,94.1*,77.7*,68.9*
CCN(CC)S(=O)(=O)c1ccc(Cl)c(NC(=O)COC(=O)c2nc3nc(C)cc(C)n3n2)c1,6.2,1.1,0.7,-8.6,6.3,2.4,.,.,.,.,.
N#C/C(=N\Nc1ccc([N+](=O)[O-])cc1)C(N)=S,-37.1,92.1*,47.3*,90.5*,97.7*,10.3,97.2*,98.1*,102.3*,96.8*,90.3*
Oc1ccc(/C=C/c2ccnc3ccccc23)cc1,-3.1,7.8,-292.6,40.3,61.4*,16.1,25.9,25.2,74.5*,28.1,-3.1

# Assay outcomes as filed in PubChem BioAssay.
